Compounds with a hit are over-represented: about 1.3% of the library has one in this group of screens.
HKDC1 inh: HKDC1 hexokinase inhibitors, primary screen, biochemical, fluorescence, uHTS. Q2TB90. 340,000 tested, 0.16% active. recombinant HKDC1, G6PDH/diaphorase resazurin coupled fluorescence. inhibition, % at 20 µM;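 active means inhibition above about 35% when tested at 20 µM, limit read from the data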
Target sequence (Q2TB90 whole entry, looked up): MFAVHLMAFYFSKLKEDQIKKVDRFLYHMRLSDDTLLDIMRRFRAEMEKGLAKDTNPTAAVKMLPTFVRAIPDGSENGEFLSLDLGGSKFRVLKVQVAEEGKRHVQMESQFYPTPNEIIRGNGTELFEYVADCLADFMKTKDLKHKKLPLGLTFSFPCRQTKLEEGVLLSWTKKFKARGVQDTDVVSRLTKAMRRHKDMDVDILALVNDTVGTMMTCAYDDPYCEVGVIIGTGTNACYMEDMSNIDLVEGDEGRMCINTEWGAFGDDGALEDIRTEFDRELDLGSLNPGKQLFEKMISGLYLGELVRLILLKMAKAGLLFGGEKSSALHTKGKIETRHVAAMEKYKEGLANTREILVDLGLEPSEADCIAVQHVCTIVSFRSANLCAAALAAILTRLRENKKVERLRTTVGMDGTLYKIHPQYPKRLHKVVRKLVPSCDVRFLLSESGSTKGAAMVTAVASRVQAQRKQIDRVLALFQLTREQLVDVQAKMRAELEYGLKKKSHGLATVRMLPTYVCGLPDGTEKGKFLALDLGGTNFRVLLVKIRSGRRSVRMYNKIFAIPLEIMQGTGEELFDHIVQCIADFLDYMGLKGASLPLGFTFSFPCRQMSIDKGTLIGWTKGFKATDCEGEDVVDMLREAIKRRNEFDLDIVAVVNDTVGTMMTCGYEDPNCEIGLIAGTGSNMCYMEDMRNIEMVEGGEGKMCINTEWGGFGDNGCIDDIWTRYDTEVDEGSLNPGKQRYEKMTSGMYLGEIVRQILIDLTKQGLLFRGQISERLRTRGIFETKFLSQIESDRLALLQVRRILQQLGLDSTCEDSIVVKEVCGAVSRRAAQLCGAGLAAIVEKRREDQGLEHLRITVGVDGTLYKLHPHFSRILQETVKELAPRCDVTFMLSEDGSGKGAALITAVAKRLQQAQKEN
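Assay system – recombinant HKDC1 (HK5) hexokinase enzyme, produced in-house · Input – HKDC1 at 5 µg/mL · Reagent – glucose plus 1 mM ATP as hexokinase substrates · Timing – 90 min reaction incubation at room temperature, dark · Measured by – G6PDH/diaphorase-coupled fluorescence, 1 mM NADP, 100 µM resazurin, 525/613 nm · Benchmarks – DMSO-enzyme wells negative, buffer-substituted wells positive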
Diaphorase inh: diaphorase inhibitors and chemical oxidizers, primary screen, counter-screen for diaphorase-coupled primary assays, biochemical, uHTS, resorufin fluorescence; diaphorase resazurin-to-resorufin fluorescence, NADH, 16 min; bacterial (C. kluyveri) enzyme, not human; 190,000 tested, 0.69% active; inhibition, % at 20 µM;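 active means primary screen inhibition at 20 µM above a set limit, cut at about 50% in these data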
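material = Clostridium kluyveri diaphorase enzyme | amount = 0.14 U/mL diaphorase, enzyme working solution | schedule = incubation 16 min, room temperature | detection = fluorescence of resorufin formed from resazurin, Ex 544/Em 590 nm | benchmarks = positive control minus NADH, DMSO neutral control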
G6PDH CS: L. mesenteroides G6PDH inhibitors, counter-screen for G6PDH-coupled screening assays, biochemical, Leuconostoc mesenteroides enzyme; glucose-6-phosphate dehydrogenase [Leuconostoc mesenteroides]; Purified L. mesenteroides G6PDH, diaphorase/resazurin coupled fluorescence, 45 min; inhibition, % at 5 µM; 200,000 tested, 0.12% active; in the data active means inhibition above about 50%
PfGluPho inh: PfG6PD enzyme inhibitors, primary screen, biochemical, fluorescence intensity, uHTS | glucose-6-phosphate dehydrogenase-6-phosphogluconolactonase (Plasmodium falciparum 3D7) | PfGluPho enzyme, NADPH resazurin-diaphorase fluorescence | inhibition, % at 20 µM | 350,000 tested, 0.78% active | AID 504690, 2011;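 active means inhibition reaching at least a set limit at 20 µM in the primary screen, cut at about 59% in these data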
PfGluPho conf: PfG6PD inhibitors, hit retest, confirmation, biochemical, fluorescence intensity, single concentration | recombinant PfGluPho, NADPH-diaphorase-resazurin fluorescence | inhibition, % at 20 µM | shares compounds with PfGluPho inh | 2,400 tested, 34% active;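 active means inhibition of at least 50% at 20 µM in any single replicate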
Diaphorase 10uM: diaphorase inhibitors and chemical oxidizers, confirmation, counter-screen for P. falciparum G6PD inhibitor project, biochemical, fluorescence intensity, 10 µM NADPH | shares compounds with PfGluPho inh | AID 504862, 2011 | 820 tested, 39% active | diaphorase-coupled resazurin reduction, NADPH 10 uM | inhibition, % at 20 µM;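 active means average inhibition reaching 50% or more with the compound at 20 µM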;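 further: resorufin red fluorescence formed as diaphorase reduces resazurin using NADPH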
Diaphorase 30uM: diaphorase inhibitors and chemical oxidizers, confirmation, counter-screen for P. falciparum G6PD inhibitor project, biochemical, fluorescence intensity, 30 µM NADPH; inhibition, % at 20 µM; 820 tested, 29% active; Diaphorase/resazurin coupled assay, resorufin fluorescence; shares compounds with PfGluPho inh; AID 504863, 2011;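 active means inhibition averaging 50% or more, tested at 20 µM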
Numbers stand for hits; . = inactive; / = no result shown.

SMILES	HKDC1 inh	Diaphorase inh	G6PDH CS	PfGluPho inh	PfGluPho conf	others
CCOc1cc2c(cc1O)C(=NOC)CC1C2CCC2(C)C(O)CCC12 (configuration not stated)	.	/	/	.	/
O=C1C(NS(=O)(=O)c2ccc(Br)cc2)=C(N2CCCCC2)C(=O)c2ccccc21	.	/	/	.	/
O=C1C=C(c2ccccc2)C(=O)N1Nc1ccccc1	.	.	.	59.8	.
CCc1cc2c(=O)c(-c3nc(C)cs3)coc2cc1O	.	/	/	76	.
CCOc1ccccc1C(=O)Nc1cc(Cl)ccc1O	.	.	.	67	.
CCCCCCn1c(=O)n2n(c1=O)[C@@H]1CN(S(=O)(=O)c3ccc(C)cc3)C[C@]1(O)[C@@H](OC(=O)NC1CCCC1)C2	/	/	/	.	/
COc1cc(OC)c(NC(=O)c2cc3ccccc3cc2O)cc1Cl	.	/	/	84.8	.
Cc1ccc(NC(=O)c2cc3ccccc3o2)cc1Cl	.	/	/	100.3	.
CN1CCCC1=Nc1ccccc1	/	/	/	.	/
COc1ccc2ccccc2c1C1CC(=O)N2CN(C3CCCCC3)CSC2=C1C#N (configuration not stated)	.	.	.	72.1	64.7	Diaphorase 10uM=.;Diaphorase 30uM=.
CCSc1nc2c(cnn2-c2ccccc2)c(=O)n1N	.	/	/	.	/
CCOC(=O)c1c(NC(C)=O)sc2c1CCC(C=O)=C2Sc1ccccc1	.	.	.	.	/
CCOC(=O)c1c(-c2ccc(C)o2)csc1NC(=O)COC(=O)c1cccs1	.	.	.	59.0	.
CCN(C(=O)COC(=O)c1ccccc1Nc1ccccc1)c1c(N)n(Cc2ccccc2)c(=O)[nH]c1=O	.	/	/	.	/
CCOc1ccc(-n2c(SCc3cc(=O)oc4cc(C)ccc34)nnc2-c2cccnc2)cc1	.	.	.	.	/
C/C(=N\Nc1nc2ccccc2[nH]1)c1ccc(Cl)s1	.	.	.	76.6	.
COc1cnn(-c2ccc(C)cc2)c(=O)c1SCc1ccccc1	.	.	.	65.6	.
O=C(CN(c1ccc(Br)cc1)S(=O)(=O)c1ccc(Cl)c([N+](=O)[O-])c1)NCC1CCCO1 (configuration not stated)	.	/	/	.	/
Oc1ccc(C23CC4CC(CC(C4)C2)C3)cc1O	.	/	/	82.6	70.9	Diaphorase 10uM=.;Diaphorase 30uM=.
CCOC(=O)c1c(C)n(C)c2cc(Br)c(O)c(O)c12	.	/	/	68	.
C=CCOc1c(Cl)cc(CNc2ccc3[nH]c(=O)[nH]c3c2)cc1OC	.	.	.	63.8	58.3	Diaphorase 10uM=.;Diaphorase 30uM=.
COc1ccc(/C=N/Nc2cc(N(C)C)nc(N(C)C)n2)cc1	.	.	.	.	/
COc1ccc2nc(-c3ccccc3)cc(OC)c2c1	.	.	.	.	/
COc1ccc(NC(=O)C2C(=O)N(CCO)C3(C)CC2c2ccccc2O3)cc1 (configuration not stated)	.	.	.	69	.
O=C1CCCN1CCC(=O)N1CCCC(N2CCN(c3ccccc3F)CC2)C1 (configuration not stated)	.	/	/	.	/
SMILES	HKDC1 inh	Diaphorase inh	G6PDH CS	PfGluPho inh	PfGluPho conf	others
O=C(Nc1ccncc1)c1cc2ccccc2cc1O	.	/	/	68.0	.
CCOc1cc(/C=N/Nc2nnc(C)n2N)ccc1O	.	/	/	59	.
C(=N\NC1=Nc2cccc3cccc1c23)/c1ccccc1	.	.	.	66	.
Cc1csc(NC(=O)c2cc3c(s2)CCCC3)n1	.	.	.	61.9	.
Nc1[nH]n(-c2ccccc2)c(=O)c1N=Nc1ccccc1	.	/	/	.	/
Cc1cc(C)cc(NS(=O)(=O)c2c(C)[nH]c(=O)[nH]c2=O)c1	.	/	/	.	/
O=C1C=CC(=O)N1c1ccc2c(c1)C(NC(=O)C(F)(F)F)c1ccccc1-2 (configuration not stated)	.	/	/	97.7	51.1	Diaphorase 10uM=.;Diaphorase 30uM=.
Cc1ccc2occ(/C=N/NC(=O)c3ccccc3O)c(=O)c2c1	.	/	/	.	/
CC1(C)C(=O)Nc2ccccc2N1C(=O)COc1cc(Cl)ccc1Cl	.	/	/	.	/
Cc1ccc(S(=O)(=O)Nc2ccc3[nH]c(=O)[nH]c3c2)c(C)c1	.	.	.	.	.
Cc1ccc(Cc2c(-c3ccc(C)cc3)nc3ccc(Br)cn23)cc1	/	/	/	.	/
CCN(CC)CCOc1ccc(C=NNc2nc3c([nH]2)c(=O)n(C)c(=O)n3C)cc1	.	/	/	.	/
CCN(CC)c1ncnc2c1sc1nc(C)cc(C)c12	.	.	.	72	.
O=C(CSc1cccc2cccnc12)N/N=C/c1ccc(F)cc1	.	/	/	84.7	64.9	Diaphorase 10uM=61.1;Diaphorase 30uM=53.8
Cc1cc(C)c2[nH]c(C(=O)Nc3ccc4c(c3)OCO4)cc2c1	.	/	/	61	.
C[C@H]1CN([C@@H](C)CO)C(=O)CCCn2nncc2CO[C@@H]1CN(C)Cc1ccccc1	/	/	/	.	/
Cc1ccc(-n2c(-c3ccc(Cl)cc3)c[n+]3c2CCC3)cc1	.	/	/	.	/
COc1cc(/C=N/n2nnnc2N)ccc1OCc1c(C)no[n+]1[O-]	.	.	.	.	/
CCn1c(SCc2nc3ccccc3[nH]2)nnc1-c1cnccn1	.	.	.	66.8	.
C(=N\NC1=Nc2cccc3cccc1c23)/c1cccnc1	.	.	.	82	.
COc1cccc(NC(=O)COC(=O)/C=C/c2c(C)nn(-c3ccccc3)c2C)c1	.	/	/	.	/
CC(O)C(=O)N/N=C/c1cccc2ccccc12 (configuration not stated)	.	.	.	.	/
Cc1ccc(-c2nnc(SCC(=O)N/N=C/c3ccc(C(=O)O)cc3)n2C2CCCCC2)cc1	.	/	/	.	/
CC(=O)Nc1cc([N+](=O)[O-])ccc1OCc1ccccc1	.	/	/	72	50	Diaphorase 10uM=.;Diaphorase 30uM=.
C[C@H](CO)N1C[C@H](C)[C@@H](CN(C)S(=O)(=O)c2cn(C)cn2)Oc2ccc(NC(=O)NC3CCCCC3)cc2C1=O	.	/	/	.	/
SMILES	HKDC1 inh	Diaphorase inh	G6PDH CS	PfGluPho inh	PfGluPho conf	others
Cc1ccccc1CSc1ccc(S(=O)(=O)N2CCCC2)cn1	.	/	/	.	/
c1ccc2c(c1)c1c(c3ccccc32)CN2CCCC2C1 (configuration not stated)	.	/	/	64.6	.
N#CC1=C2SCN(c3ccc(F)cc3)CN2C(=O)CC1c1cccc(F)c1 (configuration not stated)	.	.	.	69	.
Cc1cc(NC(=O)CSc2nc3cc(Cl)ccc3s2)no1	.	.	.	.	/
CC1(C)Cc2c(sc(NC(=O)c3ccccc3)c2C(=O)O)CO1	.	.	.	87.7	.
Clc1ccc(-c2nc(CSc3ccccn3)cs2)cc1	/	/	/	.	/
S=C(NNC(=S)Nc1ccc(Cl)cc1)NNc1ccccc1	/	/	/	73	.
